Results taken from ChEMBL document CHEMBL1153763, “Discovering a new analogue of thalidomide which may be used as a potent modulator of TNF-alpha production” (Eur J Med Chem, 2009).

Legend:
[1] = test system: HT-29; experiment: Cytotoxicity against human HT-29 cells by MTT assay; assay type: functional, cell-based
[2] = test system: DLD-1; experiment: Cytotoxicity against human DLD1 cells by MTT assay; assay type: functional, cell-based
[3] = test system: HL-60; experiment: Inhibition of okadaic acid-induced TNFalpha production in human HL60 cells at 30 uM after 16 hrs by ELISA relative to control; assay type: functional; conditions: HL-60, 16 h, values are per cent of control
Procedure, shortened: (§1)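 HL-60 cells in RPMI 1640 with 10% fetal bovine serum, 2 mM L-glutamine and penicillin/streptomycin, 37 °C, 5% CO2. Exponential cells (5×10^5 cells/mL) given 50 nM okadaic acid plus compound (30 µM) for 16 h. Cell number and morphology checked microscopically. Supernatant TNF-α measured by human TNF-α ELISA, expressed as % of okadaic acid-only treatment (100%). At least three experiments, triplicate means.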

[4] = test system: HL-60; experiment: Enhancement of 12-O-tetradecanoylphorbol-13-acetate-induced TNFalpha production in human HL60 cell at 30 uM after 16 hrs by ELISA relative to control; assay type: functional
Procedure, shortened: as §1, with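 “co-treated with 10” for “given 50”, “TPA” for “okadaic acid”, “TPA-only” for “okadaic acid-only”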

[5] = test system: ST486; experiment: Cytotoxicity against human ST486 cells by MTT assay; assay type: functional, cell-based
[6] = test system: HL-60; experiment: Cytotoxicity against human HL60 cells by MTT assay; assay type: functional, cell-based
[7] = test system: HUVEC; experiment: Cytotoxicity against HUVEC by MTT assay; assay type: cell-based; conditions: Homo sapiens

Compound | IC50 [1] [µM] | IC50 [2] [µM] | response, % of control at 30 µM [3] [%] | Activity [4] [%] | IC50 [5] [µM] | IC50 [6] [µM] | IC50 [7] [µM]
CN(C)CCN1C(=O)CCC(N2C(=O)c3ccccc3C2=O)C1=O (stereo unspecified) | > 50 | > 50 | 93 | 125 | > 50 | > 50 | > 50
CN(C)CCN1C(=O)CCC(n2c(=O)c3cc4c(=O)n(C5CCC(=O)N(CCN(C)C)C5=O)c(=O)c4cc3c2=O)C1=O (stereo unspecified) | > 50 | > 50 | 77 | 138 | > 50 | > 50 | > 50
CN(CCN1C(=O)CCC(N2C(=O)c3ccccc3C2=O)C1=O)CCN1C(=O)CCC(N2C(=O)c3ccccc3C2=O)C1=O (stereo unspecified) | > 50 | > 50 | 99 | 159 | > 50 | > 50 | > 50
O=C1CCC(N2C(=O)c3cccc4cc([N+](=O)[O-])cc(c34)C2=O)C(=O)N1 (stereo unspecified) | > 50 | > 50 | 47 | 248 | > 50 | > 50 | > 50
CN(C)CCN1C(=O)CCC(N2C(=O)c3cccc4cccc(c34)C2=O)C1=O (stereo unspecified) | > 50 | > 50 | 91 | 107 | > 50 | > 50 | > 50
CN(C)CCN1C(=O)CCC(N2C(=O)c3cccc4cc([N+](=O)[O-])cc(c34)C2=O)C1=O (stereo unspecified) | > 50 | > 50 | 48 | 124 | > 50 | > 50 | > 50
Nc1cc2c3c(cccc3c1)C(=O)N(C1CCC(=O)NC1=O)C2=O (stereo unspecified) | > 50 | > 50 | 46 | 138 | > 50 | > 50 | > 50
NC(=O)CCC(C(=O)O)N1C(=O)c2cc3ccccc3cc2C1=O (stereo unspecified) | > 50 | > 50 | 60 | 258 | > 50 | > 50 | > 50
NC(=O)CCC(C(=O)O)N1C(=O)c2ccc3ccccc3c2C1=O (stereo unspecified) | > 50 | > 50 | 111 | 146 | > 50 | > 50 | > 50
CN(C)CCN1C(=O)CCC(N2C(=O)c3cccc4cc(N)cc(c34)C2=O)C1=O (stereo unspecified) | > 50 | > 50 | 47 | 132 | > 50 | > 50 | > 50
CN(C)CCN1C(=O)CCC(N2C(=O)c3cc4ccccc4cc3C2=O)C1=O (stereo unspecified) | > 50 | > 50 | 50 | 149 | > 50 | > 50 | > 50
CN(C)CCN1C(=O)CCC(N2C(=O)c3ccc4ccccc4c3C2=O)C1=O (stereo unspecified) | > 50 | > 50 | 59 | 105 | > 50 | > 50 | > 50
O=C1CCC(N2C(=O)c3cc4ccccc4cc3C2=O)C(=O)N1 (stereo unspecified) | > 50 | > 50 | 138 | 166 | > 50 | > 50 | > 50
O=C1CCC(N2C(=O)c3ccc4ccccc4c3C2=O)C(=O)N1 (stereo unspecified) | > 50 | > 50 | 78 | 161 | > 50 | > 50 | > 50
O=C1CCC(N2C(=O)C(c3ccccc3)=C(c3ccccc3)C2=O)C(=O)N1 (stereo unspecified) | > 50 | > 50 | 47 | 147 | > 50 | > 50 | > 50
NC(=O)CCC(C(=O)O)N1C(=O)C(c2ccccc2)=C(c2ccccc2)C1=O (stereo unspecified) | > 50 | > 50 | 66 | 146 | > 50 | > 50 | > 50
O=C1CCC(n2c(=O)c3cc4c(=O)n(C5CCC(=O)NC5=O)c(=O)c4cc3c2=O)C(=O)N1 (stereo unspecified) | > 50 | > 50 | 34 | 294 | > 50 | > 50 | > 50
CN(C)CCN1C(=O)CCC(N2C(=O)C(c3ccccc3)=C(c3ccccc3)C2=O)C1=O (stereo unspecified) | > 50 | > 50 | 6 | 672 | > 50 | > 50 | > 50
NC(=O)CCC(C(=O)O)N1C(=O)c2cccc3cccc(c23)C1=O (stereo unspecified) | > 50 | > 50 | 55 | 116 | > 50 | > 50 | > 50
NC(=O)CCC(C(=O)O)N1C(=O)c2cccc3cc([N+](=O)[O-])cc(c23)C1=O (stereo unspecified) | > 50 | > 50 | 51 | 86 | > 50 | > 50 | > 50
NC(=O)CCC(C(=O)O)N1C(=O)c2cccc3cc(N)cc(c23)C1=O (stereo unspecified) | > 50 | > 50 | 49 | 140 | > 50 | > 50 | > 50
O=C1CCC(N2C(=O)c3cccc4cccc(c34)C2=O)C(=O)N1 (stereo unspecified) | > 50 | > 50 | 49 | 158 | > 50 | > 50 | > 50
O=C1CCC(N2C(=O)c3ccccc3C2=O)C(=O)N1 (stereo unspecified) [THALIDOMIDE] | > 50 | > 50 | 53 | 164 | > 50 | > 50 | > 50
